OX1R antag-1 = OX1R (HCRTR1) antagonists, primary screen, fluorescence, CHO/OX1R cells, Fluo-8 calcium, orexin A; actives 0.43% (n = 330,000); Orexin/Hypocretin receptor type 1 (Homo sapiens), O43613; Fluo-8 calcium fluorescence; inhibition, % at 5 µM;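 active = inhibition above its plate's threshold, mean inhibition of all tested compounds on the plate plus 3 SD, cut at about 37% in these data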;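 also: 0% = orexin A challenge wells and 100% = SB-334867-A antagonist wells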
GPR7 antagonist = GPR7 receptor antagonists, primary screen, cell-based, fluorescence, single concentration; inhibition, % at 4.4 µM; GPR7-expressing cells, fluorescence antagonist assay; actives 1.1% (n = 290,000); Neuropeptides B/W receptor type 1 (Homo sapiens), P48145; in the data active = inhibition above about 16%, passing the limit was not always enough;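 also: cells stimulated with the agonist NPW; 0% = agonist with vehicle and 100% = vehicle without agonist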
Target sequence (P48145 whole entry, looked up): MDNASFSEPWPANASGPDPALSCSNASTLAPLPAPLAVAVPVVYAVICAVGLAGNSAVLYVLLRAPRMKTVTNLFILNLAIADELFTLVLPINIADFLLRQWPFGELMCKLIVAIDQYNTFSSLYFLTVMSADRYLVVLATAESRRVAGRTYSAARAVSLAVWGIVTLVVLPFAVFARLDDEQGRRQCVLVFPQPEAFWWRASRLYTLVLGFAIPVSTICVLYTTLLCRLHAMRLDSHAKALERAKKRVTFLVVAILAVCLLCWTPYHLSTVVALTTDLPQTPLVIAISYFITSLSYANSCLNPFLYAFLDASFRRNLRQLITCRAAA
CHO parental Ca = ATP-evoked calcium signal inhibitors, parental CHO, primary screen, counter-screen for OX1R antagonist project, cell-based, fluorescence, Fluo-8 calcium dye. actives 0.63% (n = 330,000). AID 463079, 2010. inhibition, % at 5.6 µM. parental CHO-K1, ATP-induced calcium, Fluo-8 fluorescence;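 active = inhibition above that plate's mean sample inhibition plus 3 SD, cut at about 26% in these data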;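 also: 0% = ATP-challenged DMSO wells and 100% = DMSO wells without ATP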
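Assay system: untransfected parental CHO cell line. Also added: ATP agonist challenge. Dosing: one dose, 5.6 µM nominal. Measured by: Fluo-8 fluorescence. Read-out: % inhibition. Benchmarks: ATP wells versus no-ATP DMSO wells. Repeats: no replicates.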
TAAR1 antagonist = human TAAR1 antagonists, primary screen, Fluo-8 calcium fluorescence, CHO RD-HGA16 cells | antagonist | inhibition, % at 3 µM | actives 1.5% (n = 360,000) | AID 624466, 2012;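 active = inhibition above a per-plate cutoff, the mean inhibition of test compounds on that plate plus 3 SD, cut at about 49% in these data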;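 also: 0% = DMSO plus EC80 beta-PEA response and 100% = DMSO alone without agonist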
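Test system – hTAAR1-expressing CHO RD-HGA16 cells, Gα16-coupled · Also added – β-PEA at EC80 concentration, post-compound challenge · Compound – 3 µM, single point · Incubation – dye loading 75 min at 37 °C, then 30 min room temperature · Measured by – Fluo-8 intracellular calcium dye fluorescence, real-time kinetic reads · Benchmarks – vehicle and agonist controls · Replicates – singlicate, one well per test compound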
TAAR1 ag = human TAAR1 agonists, primary screen, Fluo-8 calcium fluorescence, CHO RD-HGA16 cells. Trace amine-associated receptor 1 (Homo sapiens), Q96RJ0. vehicle wells 0%, saturating PEA agonist 100%. activation, % at 3 µM. actives 0.99% (n = 360,000). AID 624467, 2012;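 active = activation above the mean activation of all test compounds in the run plus 3 SD, cut at about 38% in these data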
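Assay system – CHO-derived RD-HGA16 cells with stable Gα16 and human TAAR1 · Compound dosing – one-point dosing at 3 µM (nominal) · Incubation – 17-24 h seeding, 75 min 37 °C dye, 30 min RT · Measured by – kinetic Fluo-8 calcium fluorescence · Control set – DMSO vehicle as 0%, PEA at EC100 as 100% · Repeats – single well for each compound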
OX1R antag-2 = antagonists of human orexin 1 receptor (OX1R). OX1R-expressing cells, FRET antagonist read-out. inhibition, % at 6.6 µM. Orexin/Hypocretin receptor type 1 (Homo sapiens), O43613. actives 1.8% (n = 330,000); in the data active = inhibition mostly above about 38%, no sharp cut-off; inactive = mostly below about 40%;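 also: 0% = agonist challenge alone and 100% = reference antagonist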
nonsel antag count = nonselective antagonists in TAAR1 counter-screen cells, counter-screen for hTAAR1 antagonist project, cell-based, fluorescence, calcium. shares compounds with TAAR1 antagonist. counterscreen cell line, antagonist mode. inhibition, % at 3 µM. actives 77% (n = 2,400). AID 651780, 2012; in the data active = inhibition above about 22%;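 also: CHO-Ga16 host cells stimulated with ATP at an EC80 level; 0% = agonist EC80 plus vehicle and 100% = vehicle without agonist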
TAAR1 ant conf = human TAAR1 antagonists, retest of hits, confirmation, cell-based, fluorescence. shares compounds with TAAR1 antagonist. TAAR1-expressing cells, fluorescence antagonist read-out. inhibition, % at 3 µM. actives 40% (n = 2,400). AID 651785, 2012; in the data active = inhibition above about 49%;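 also: CHO-Ga16 host cells challenged with agonist PEA near its EC80; 0% = agonist at EC80 plus vehicle and 100% = vehicle with no agonist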
Ga16 nonsel ag = calcium activation in Ga16-expressing cells, counter-screen for TAAR1 antagonist project, cell-based, fluorescence | shares compounds with TAAR1 antagonist | agonist counterscreen | activation, % at 3 µM | actives 18% (n = 2,400); in the data active = activation above about 12%;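 also: 0% = vehicle wells and 100% = saturating stimulus response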
TAAR1 ag counter = TAAR1 activation by candidate antagonists – cell-based, fluorescence, counter-screen for TAAR1 antagonist project | shares compounds with TAAR1 antagonist | hTAAR1 cell line, agonist mode | activation, % at 3 µM | actives 2% (n = 2,400); in the data active = activation above about 37%;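 also: CHO cells stably expressing TAAR1 with calcium dye readout; 0% = DMSO vehicle and 100% = full agonist response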
The depositor's hits bear a star; . = not tested or not shown. Hits are enriched below; roughly 4.6% of the tested compounds scored in any of these assays.

SMILES	OX1R antag-1	GPR7 antagonist	CHO parental Ca	TAAR1 antagonist	TAAR1 ag	OX1R antag-2	nonsel antag count	TAAR1 ant conf	Ga16 nonsel ag	TAAR1 ag counter
CCOc1ccc2[nH]c(=O)c(CN(Cc3nnnn3Cc3ccco3)C3CCCCC3)cc2c1	-16	-9	-21	54*	26	29	28*	58*	8	14
CN(C)c1ccc(C(CNS(=O)(=O)c2ccc3ccccc3c2)N2CCOCC2)cc1 (stereo not drawn)	-29	.	-14	-6	3	17	.	.	.	.
O=C(NCc1ccccc1)C(c1ccc(F)cc1)N(Cc1cccs1)C(=O)c1cnccn1 (stereo not drawn)	-25	-6	-20	52*	16	15	31*	48	7	9
COc1ccc(/C=C/C(=O)Nc2ccc(C)c(S(=O)(=O)N3CCOCC3)c2)cc1	7	.	-11	65*	19	10	31*	45	13*	10
COc1ccc(-c2nc(NC(=O)c3ccc(OCC(=O)Nc4ccc(F)cc4)c(OC)c3)sc2C)cc1	-14	-10	-17	65*	7	9	30*	47	10	10
CN(CC(=O)Nc1cccc(F)c1)C(=O)c1cc(-c2ccccc2)nc2ccccc12	-8	.	-5	72*	5	15	31*	49*	9	5
COc1cc(-c2cc(C(=O)Nc3cccc(S(=O)(=O)N(C)C)c3)c3ccccc3n2)cc(OC)c1OC	-11	1	1	54*	16	14	34*	49*	9	10
COC(=O)C1=C(C)N(Cc2ccccc2C(F)(F)F)C(=NCc2ccc3c(c2)OCO3)NC1c1ccc(C(F)(F)F)cc1 (stereo not drawn)	.	.	.	16	5	.	.	.	.	.
C[C@H]1COc2cc(N3CCC[C@@H]3CO)ccc2S(=O)(=O)N1	.	.	.	0	3	.	.	.	.	.
COC(=O)C1=C(C)N(Cc2ccccc2C(F)(F)F)C(=NCc2ccc(OC)cc2)NC1c1ccc(F)cc1 (stereo not drawn)	.	.	.	-12	17	.	.	.	.	.
CC(=O)c1cccc(N(CC(=O)NC2CCCC2)C(=O)c2ccc(C)s2)c1	-17	0	-10	1	1	9	.	.	.	.
Cc1ccc(-c2csc(N3CCN(CCCn4c(-c5ccncc5)nc5ccccc54)CC3)n2)cc1	-40	4	-40	55*	11	13	25*	47	4	1
COC(=O)C1(C(=O)OC)C2CCCCC2N(S(=O)(=O)c2ccc(C)cc2)[C@@H]1CC(C)=O (stereo partly drawn)	.	.	.	11	-1	.	.	.	.	.
CN1OC[C@@H]2CN(C(=O)c3ccc([N+](=O)[O-])cc3)[C@H](c3ccccc3Br)C[C@@H]21	.	.	.	-28	0	.	.	.	.	.
C/C=C(/C)C(=O)O[C@@H]1c2c(ccc3ccc(=O)oc23)O[C@@H]1C(C)(C)OC(=O)/C(C)=C\C	12	-16	29	59*	6	53	21	24	9	3
COc1ccc(OC)c(N(CC(=O)NCCSCc2ccc(C)cc2)S(C)(=O)=O)c1	-22	4	-20	2	3	11	.	.	.	.
CCCc1nc2c3ccccc3ccn2c1Cc1cccc(F)c1	.	.	.	-12	0	.	.	.	.	.
COc1ccc(C(C)=O)cc1COC(=O)[C@H](Cc1ccccc1)NC(=O)c1ccco1	-20	.	-15	56*	8	17	22*	44	10	13
